According to ChEMBL document CHEMBL4373711, “Development of 3,5-Dinitrophenyl-Containing 1,2,4-Triazoles and Their Trifluoromethyl Analogues as Highly Efficient Antitubercular Agents Inhibiting Decaprenylphosphoryl-β-d-ribofuranose 2'-Oxidase” (J Med Chem, 2019):
Converted amounts (≈) assume the structure as drawn.

Legend:
Format in all cases: functional
Mycobacterium kansasii [1] = test: Antimycobacterial activity against Mycobacterium kansasii 6509/96 after 14 days; settings: 6509/96, 336 h
Summary of the method: (§1)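 Microdilution in Šula's semisynthetic medium; compounds in DMSO at 32–0.03 µM. Inoculum from 1.0 McFarland suspension diluted 10-4. […] Isoniazid and rifampicin as reference drugs.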

Mycobacterium kansasii [2] = test: Antimycobacterial activity against Mycobacterium kansasii CNCTC My 235/80 after 14 days; settings: CNCTC My 235/80, 336 h; summary of the method: as §1
[3] = system: Mycobacterium tuberculosis; test: Antimycobacterial activity against Mycobacterium tuberculosis H37Rv CNCTC My 331/88 after 14 days; settings: H37Rv CNCTC My 331/88, 336 h
Summary of the method: (§2)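 M. tuberculosis strains (H37Rv and clinical MDR/XDR isolates) tested by microdilution in Šula's semisynthetic medium. Compounds were dissolved in DMSO and tested at 32 to 0.03 µM in twofold steps. Inoculum was a 1.0 McFarland suspension diluted 10-3. Plates were incubated at 37 °C and read at 14 and 21 days.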

Mycobacterium kansasii [4] = test: Antimycobacterial activity against Mycobacterium kansasii CNCTC My 235/80 after 21 days; settings: CNCTC My 235/80, 504 h; summary of the method: as §1
Mycobacterium kansasii [5] = test: Antimycobacterial activity against Mycobacterium kansasii 6509/96 after 7 days; settings: 6509/96, 168 h; summary of the method: as §1
Mycobacterium kansasii [6] = test: Antimycobacterial activity against Mycobacterium kansasii CNCTC My 235/80 after 7 days; settings: CNCTC My 235/80, 168 h; summary of the method: as §1
[7] = system: Mycobacterium tuberculosis; test: Antimycobacterial activity against Mycobacterium tuberculosis H37Rv CNCTC My 331/88 after 21 days; settings: H37Rv CNCTC My 331/88, 504 h; summary of the method: as §2
Mycobacterium kansasii [8] = test: Antimycobacterial activity against Mycobacterium kansasii 6509/96 after 21 days; settings: 6509/96, 504 h; summary of the method: as §1
Mycobacterium avium [9] = test: Antimycobacterial activity against Mycobacterium avium CNCTC My 330/88 after 21 days; settings: CNCTC My 330/88, 504 h
Summary of the method: (§3)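 M. avium was tested by microdilution in Šula's semisynthetic medium, with compounds dissolved in DMSO and serially diluted from 1000 down to 1. Inoculum was a 1.0 McFarland suspension diluted 10-5. Plates were incubated at 37 °C and read at 14 and 21 days. […] Isoniazid and rifampicin served as standards.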

Mycobacterium avium [10] = test: Antimycobacterial activity against Mycobacterium avium CNCTC My 330/88 after 14 days; settings: CNCTC My 330/88, 336 h; summary of the method: as §3

For CCn1c(SCc2cc([N+](=O)[O-])cc([N+](=O)[O-])c2)nnc1-c1ccccc1, the MIC99 (Mycobacterium kansasii [1]) was 4 µM (≈ 1.54 µg/mL), the MIC99 (Mycobacterium kansasii [2]) was 2 µM (≈ 0.771 µg/mL) and the MIC99 [3] was 2 µM (≈ 0.771 µg/mL). It also gave an MIC99 (Mycobacterium kansasii [4]) of 4 µM (≈ 1.54 µg/mL), an MIC99 (Mycobacterium kansasii [5]) of 2 µM (≈ 0.771 µg/mL) and an MIC99 (Mycobacterium kansasii [6]) of 2 µM (≈ 0.771 µg/mL). The MIC99 [7] was 4 µM (≈ 1.54 µg/mL), the MIC99 (Mycobacterium kansasii [8]) was 4 µM (≈ 1.54 µg/mL) and the MIC99 (Mycobacterium avium [9]) was 250 µM (≈ 96.4 µg/mL). The MIC99 (Mycobacterium avium [10]) was 250 µM (≈ 96.4 µg/mL).
O=[N+]([O-])c1cc(CSc2nnc(-c3ccccc3)n2Cc2ccc(Br)cc2)cc([N+](=O)[O-])c1 showed an MIC99 (Mycobacterium kansasii [1]) of 4 µM (≈ 2.11 µg/mL), an MIC99 (Mycobacterium kansasii [2]) of 4 µM (≈ 2.11 µg/mL) and an MIC99 [3] of 2 µM (≈ 1.05 µg/mL). It also gave an MIC99 (Mycobacterium kansasii [4]) of 4 µM (≈ 2.11 µg/mL), an MIC99 (Mycobacterium kansasii [5]) of 2 µM (≈ 1.05 µg/mL) and an MIC99 (Mycobacterium kansasii [6]) of 2 µM (≈ 1.05 µg/mL). For the same molecule, the MIC99 [7] was 2 µM (≈ 1.05 µg/mL), the MIC99 (Mycobacterium kansasii [8]) was 4 µM (≈ 2.11 µg/mL) and the MIC99 (Mycobacterium avium [9]) was 250 µM (≈ 132 µg/mL). It also gave an MIC99 (Mycobacterium avium [10]) of 250 µM (≈ 132 µg/mL).
O=C(NNC(=S)NCc1ccc(Cl)cc1Cl)c1cc([N+](=O)[O-])cc([N+](=O)[O-])c1 showed an MIC99 (Mycobacterium kansasii [1]) of 16 µM (≈ 7.11 µg/mL), an MIC99 (Mycobacterium kansasii [2]) of 16 µM (≈ 7.11 µg/mL) and an MIC99 [3] of 8 µM (≈ 3.55 µg/mL). It also gave an MIC99 (Mycobacterium kansasii [4]) of 16 µM (≈ 7.11 µg/mL), an MIC99 (Mycobacterium kansasii [5]) of 16 µM (≈ 7.11 µg/mL) and an MIC99 (Mycobacterium kansasii [6]) of 16 µM (≈ 7.11 µg/mL). It also gave an MIC99 [7] of 8 µM (≈ 3.55 µg/mL), an MIC99 (Mycobacterium kansasii [8]) of 16 µM (≈ 7.11 µg/mL) and an MIC99 (Mycobacterium avium [9]) of 32 µM (≈ 14.2 µg/mL). For the same molecule, the MIC99 (Mycobacterium avium [10]) was 16 µM (≈ 7.11 µg/mL).
Work on O=C(NNC(=S)NCc1ccccc1)c1cc([N+](=O)[O-])cc([N+](=O)[O-])c1 yielded an MIC99 (Mycobacterium kansasii [1]) of 16 µM (≈ 6.01 µg/mL), an MIC99 (Mycobacterium kansasii [2]) of 32 µM (≈ 12 µg/mL) and an MIC99 [3] of 8 µM (≈ 3 µg/mL). The MIC99 (Mycobacterium kansasii [4]) was 32 µM (≈ 12 µg/mL), the MIC99 (Mycobacterium kansasii [5]) was 16 µM (≈ 6.01 µg/mL) and the MIC99 (Mycobacterium kansasii [6]) was 32 µM (≈ 12 µg/mL). It also gave an MIC99 [7] of 8 µM (≈ 3 µg/mL), an MIC99 (Mycobacterium kansasii [8]) of 16 µM (≈ 6.01 µg/mL) and an MIC99 (Mycobacterium avium [9]) of 62 µM (≈ 23.3 µg/mL). It also gave an MIC99 (Mycobacterium avium [10]) of 62 µM (≈ 23.3 µg/mL).
Molecule O=[N+]([O-])c1cc(CSc2nnc(CCCCCO)n2Cc2ccccc2)cc([N+](=O)[O-])c1 has an MIC99 (Mycobacterium kansasii [1]) of 32 µM (≈ 14.6 µg/mL), an MIC99 (Mycobacterium kansasii [2]) of 16 µM (≈ 7.32 µg/mL) and an MIC99 [3] of 16 µM (≈ 7.32 µg/mL). For the same molecule, the MIC99 (Mycobacterium kansasii [4]) was 32 µM (≈ 14.6 µg/mL), the MIC99 (Mycobacterium kansasii [5]) was 16 µM (≈ 7.32 µg/mL) and the MIC99 (Mycobacterium kansasii [6]) was 8 µM (≈ 3.66 µg/mL). It also gave an MIC99 [7] of 32 µM (≈ 14.6 µg/mL), an MIC99 (Mycobacterium kansasii [8]) of 32 µM (≈ 14.6 µg/mL) and an MIC99 (Mycobacterium avium [9]) of over 1000 µM. For the same molecule, the MIC99 (Mycobacterium avium [10]) was over 1000 µM.
O=[N+]([O-])c1cc(-c2nnc(SCc3ccc(Br)cc3)n2Cc2ccccc2)cc(C(F)(F)F)c1 showed an MIC99 (Mycobacterium kansasii [1]) of 1 µM (≈ 0.549 µg/mL), an MIC99 (Mycobacterium kansasii [2]) of 1 µM (≈ 0.549 µg/mL) and an MIC99 [3] of 1 µM (≈ 0.549 µg/mL). For the same molecule, the MIC99 (Mycobacterium kansasii [4]) was 1 µM (≈ 0.549 µg/mL), the MIC99 (Mycobacterium kansasii [5]) was 0.5 µM (≈ 0.275 µg/mL) and the MIC99 (Mycobacterium kansasii [6]) was 0.5 µM (≈ 0.275 µg/mL). It also gave an MIC99 [7] of 1 µM (≈ 0.549 µg/mL), an MIC99 (Mycobacterium kansasii [8]) of 2 µM (≈ 1.1 µg/mL) and an MIC99 (Mycobacterium avium [9]) of 250 µM (≈ 137 µg/mL). It also gave an MIC99 (Mycobacterium avium [10]) of 250 µM (≈ 137 µg/mL).
For NNC(=O)c1ccncc1 [ISONIAZID], the MIC99 (Mycobacterium kansasii [1]) was 4 µM (≈ 0.549 µg/mL), the MIC99 (Mycobacterium kansasii [2]) was over 250 µM and the MIC99 (Mycobacterium kansasii [4]) was over 250 µM. The MIC99 (Mycobacterium kansasii [5]) was 2 µM (≈ 0.274 µg/mL), the MIC99 (Mycobacterium kansasii [6]) was over 250 µM and the MIC99 (Mycobacterium kansasii [8]) was 4 µM (≈ 0.549 µg/mL). The MIC99 (Mycobacterium avium [9]) was over 250 µM and the MIC99 (Mycobacterium avium [10]) was over 250 µM.
Cc1ccc(-c2nnc(SCc3cc([N+](=O)[O-])cc(C(F)(F)F)c3)n2Cc2ccccc2)cc1 showed an MIC99 (Mycobacterium kansasii [1]) of over 32 µM, an MIC99 (Mycobacterium kansasii [2]) of over 32 µM and an MIC99 [3] of over 32 µM. The MIC99 (Mycobacterium kansasii [4]) was over 32 µM, the MIC99 (Mycobacterium kansasii [5]) was over 32 µM and the MIC99 (Mycobacterium kansasii [6]) was over 32 µM. It also gave an MIC99 [7] of over 32 µM, an MIC99 (Mycobacterium kansasii [8]) of over 32 µM and an MIC99 (Mycobacterium avium [9]) of 250 µM (≈ 121 µg/mL). For the same molecule, the MIC99 (Mycobacterium avium [10]) was 250 µM (≈ 121 µg/mL).
For CCCCCCCCSc1nnc(-c2cc([N+](=O)[O-])cc(C(F)(F)F)c2)n1Cc1ccccc1, the MIC99 (Mycobacterium kansasii [2]) was 2 µM (≈ 0.985 µg/mL), the MIC99 [3] was 2 µM (≈ 0.985 µg/mL) and the MIC99 (Mycobacterium kansasii [4]) was 2 µM (≈ 0.985 µg/mL). The MIC99 (Mycobacterium kansasii [6]) was 1 µM (≈ 0.493 µg/mL), the MIC99 [7] was 2 µM (≈ 0.985 µg/mL) and the MIC99 (Mycobacterium avium [9]) was 250 µM (≈ 123 µg/mL). It also gave an MIC99 (Mycobacterium avium [10]) of 250 µM (≈ 123 µg/mL).
